Test results published in article PMC3544189 (ACS medicinal chemistry letters, 2012).
Entries after “also recorded” stand apart in the source; their conditions may differ.

Tests used:
[1] = test system: proteasome; settings: cited from earlier work
[2] = test system: PA28-activated proteasome inhibited by Aβ1-42; assay: Antagonism of Aβ1-42 inhibition of PA28-activated proteasome by compound 2; format: biochemical; settings: compound 2 at 14, 28, 56 μM; Aβ1-42 10 μg/ml; PA28 1.8 μg/ml
[3] = test system: chymotrypsin-like activity of human 20S proteasome; format: biochemical; settings: for Proteasome activation (in words): chymotrypsin-like activity, absence of PA28
Summary of the method: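 Without PA28, proteasome was exposed to test compound. Chymotrypsin-like activity was followed by cleavage of the fluorogenic substrate Suc-LLVY-AMC, read in relative fluorescence units against a proteasome-plus-substrate background. EC50 was the concentration raising activity to 50% of its maximum level. Values are mean ± SD of three independent experiments.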

[4] = test system: chymotrypsin-like proteasome activity (20S proteasome + PA28); assay: Inhibition of chymotrypsin-like proteasome activity in the presence of PA28; format: biochemical, human
Summary of the method: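 The proteasome was activated by the cellular activator PA28 and then exposed to test compound. Chymotrypsin-like activity was read by Suc-LLVY-AMC fluorescence, with proteasome plus substrate as background. IC50 was the concentration inhibiting PA28-present chymotrypsin-like activity by 50%. Values are mean ± SD of three independent experiments.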

[5] = test system: proteasome; settings: cited from earlier work; remark: listed apart in the source
[6] = test system: proteasome; settings: cited from earlier work; remark: listed apart in the source
[7] = target: PA28-activated proteasome; assay: Inhibition of PA28-activated proteasome by Aβ1-42; format: biochemical; settings: PA28 1.8 μg/ml

Row | Molecule | Proteasome activation (in words) [3] | Proteasome inhibition (in words) [4] | also measured
1 | COC(=O)CC[C@@H](C)[C@H]1CC[C@H]2[C@@H]3CC[C@@H]4C[C@H](OC(=O)CCCCCC(=O)O)CC[C@]4(C)[C@H]3CC[C@]12C [Compound 2, 3α-O-pimeloyl-lithocholic acid methyl ester] | active in proteasome activation |  | Proteasome inhibition in previous study (in words) [1]: inactive in proteasome inhibition; Antagonism of Aβ1-42-mediated proteasome inhibition (in words) [2]: antagonized the Aβ1-42-mediated proteasome inhibition in a dose dependent manner; also recorded: potently antagonized; also recorded: completely reverse
2 | CCOC(=O)CC[C@@H](C)[C@H]1CC[C@H]2[C@@H]3CC[C@@H]4C[C@H](OC(=O)CCCCCC(=O)O)CC[C@]4(C)[C@H]3CC[C@]12C [Compound 3] | completely abrogated the proteasome activation activity |  | 
3 | CNC(=O)CC[C@@H](C)[C@H]1CC[C@H]2[C@@H]3CC[C@@H]4C[C@H](OC(=O)CCCCCC(=O)O)CC[C@]4(C)[C@H]3CC[C@]12C [Compound 4] | completely abrogated the proteasome activation activity |  | 
4 | COC(=O)CC[C@@H](C)[C@H]1CC[C@H]2[C@@H]3CC[C@@H]4C[C@@H](OC(=O)CCCCCC(=O)O)CC[C@]4(C)[C@H]3CC[C@]12C [Compound 5] | did not activate the proteasome | inhibited the proteasome | 
5 | COC(=O)CC[C@@H](C)[C@H]1CC[C@H]2[C@@H]3CC[C@@H]4C[C@H](NC(=O)CCCCCC(=O)O)CC[C@]4(C)[C@H]3CC[C@]12C [Compound 6] |  |  | Increase of proteasome activation activity relative to compound 2 ([3]; C3 amide versus C3 ester): approximately two-fold
6 | COC(=O)CC[C@@H](C)[C@H]1CC[C@H]2[C@@H]3CC[C@@H]4C[C@@H](NC(=O)CCCCCC(=O)O)CC[C@]4(C)[C@H]3CC[C@]12C [Compound 7] | did not activate the proteasome | inhibited the proteasome | 
7 | COC(=O)CC[C@@H](C)[C@H]1CC[C@H]2[C@@H]3CC[C@@H]4C[C@@H](N)CC[C@]4(C)[C@H]3CC[C@]12C [Compound 9, 3-β-amino-lithocholic acid methyl ester] | did not activate the proteasome | inhibited the proteasome | 
8 | C[C@H](CCC(=O)O)[C@H]1CC[C@H]2[C@@H]3CC[C@@H]4C[C@H](O)CC[C@]4(C)[C@H]3CC[C@]12C [Lithocholic acid, lithocholic acid, reference compound] | did not activate the proteasome | weak proteasome inhibitor | 
9 | C/C=C1/[C@H](O[C@@H]2O[C@H](CO)[C@@H](O)[C@H](O)[C@H]2O)OC=C(C(=O)OC)[C@H]1CC(=O)OCCc1ccc(O)c(O)c1 [Oleuropein, reference compound] | did not show any significant activity; also recorded: did not activate the proteasome |  | Proteasome activation over background proteasome activity ([5]; absence of cellular proteasome activators): approximately 1.5 fold; Concentration reported to enhance proteasome activities in vitro [5]: 0.5 µg/mL
10 | CCCCCCCCCCCCOS(=O)(=O)[O-].[Na+] [SDS] |  |  | Concentration reported for proteasome activation [5]: 0.05%
11 | CN(C)c1ccc2nc3ccc(=[N+](C)C)cc-3sc2c1 [methylene blue] |  |  | Enhancement of proteasome activity (in words) [6]: slightly enhance proteasome activity
12 | Aβ1-42: amyloid beta peptide 1-42, the likely pathogenic form of Aβ |  |  | Inhibition of PA28-activated proteasome (in words) [7]: inhibited the proteasome in a dose dependent manner
13 | polylysine |  |  | Concentration reported for proteasome activation [5]: 1 mg/mL
